From PubChem BioAssay
MrgX1 PAM: human MrgX1 positive allosteric modulation, primary screen | Q96LB2 | MrgX1-HEK293, Fluo-4 calcium flux, FDSS; active compounds read high | B-score at 10 µM | actives 0.63% (n = 310,000) | AID 588675;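 active means plate-corrected calcium response at least 3 library SD above typical, normal starting fluorescence, not activating the receptor alone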;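 further: compound read alongside a low EC10 to EC30 dose of BAM8-22 agonist; peak minus trough fluorescence over baseline measured at the second addition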
Target sequence (Q96LB2 whole entry, looked up): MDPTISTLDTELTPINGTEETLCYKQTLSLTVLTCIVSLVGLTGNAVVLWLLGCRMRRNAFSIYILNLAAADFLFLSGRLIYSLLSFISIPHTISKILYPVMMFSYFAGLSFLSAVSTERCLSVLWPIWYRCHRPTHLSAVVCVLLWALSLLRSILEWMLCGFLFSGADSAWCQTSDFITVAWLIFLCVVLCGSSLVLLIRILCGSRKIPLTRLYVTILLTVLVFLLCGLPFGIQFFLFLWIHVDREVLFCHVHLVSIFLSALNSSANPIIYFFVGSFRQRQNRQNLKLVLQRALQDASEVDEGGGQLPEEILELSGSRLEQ
RGS4 block: human RGS4 inhibition. P49798. HEK293 M3R/RGS4 inducible, Fluo-4 calcium flux; active compounds read high; triggered by carbachol at its EC20. B-score at 10 µM. actives 0.45% (n = 310,000);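 active means B-score, a plate-corrected calcium signal, over three deviations above library mean, with baseline fluorescence within five deviations of library mean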;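 further: RGS4 expression induced by doxycycline in cells with stable M3 receptor; B-score is computed from the integrated fluorescence ratio over baseline after carbachol; higher B-score means a larger calcium signal and so more RGS4 inhibition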
Target sequence (P49798 whole entry, looked up): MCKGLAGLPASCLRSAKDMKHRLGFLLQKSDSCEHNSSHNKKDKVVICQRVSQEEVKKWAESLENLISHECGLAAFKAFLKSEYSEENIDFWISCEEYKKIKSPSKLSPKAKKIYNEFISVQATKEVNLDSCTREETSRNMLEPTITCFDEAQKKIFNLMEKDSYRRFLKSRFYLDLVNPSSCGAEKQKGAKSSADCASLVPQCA
RGS4 pot: potentiators or activators of RGS4; B-score at 10 µM; HEK293 M3R/inducible RGS4, carbachol calcium flux Fluo4; active compounds read low; AID 463111; actives 0.92% (n = 310,000);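 active means B-score of the integrated calcium signal more than 4 SD below the library mean, with starting fluorescence not abnormally high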;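 further: negative B-score means reduced calcium response which marks RGS4 activation or potentiation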
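test system = M3R-expressing HEK293 line, RGS4 induced by doxycycline | probe or stimulus = carbachol at ECmax as muscarinic agonist stimulus | timing = dye loading 30 min 37 °C, buffer rest 30 min RT | signal = calcium dye Fluo4 fluorescence | evaluation = B score from integrated fluorescence ratio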
MrgX1 antagonist: human MrgX1 receptor antagonism, primary screen. Q96LB2. MRGX1-HEK293 calcium flux, Fluo-4, BAM8-22 antagonism; active compounds read low. B-score at 10 µM. actives 1.3% (n = 310,000). AID 588676;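 active means calcium-response B-score plate-corrected more than 3 library SD below zero, starting fluorescence within 5 deviations, no agonist response on first addition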;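 further: peak minus trough fluorescence over baseline after final BAM8-22 challenge near maximal dose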
MrgX1 ag: human MrgX1 receptor agonism, primary screen | Q96LB2 | MrgX1-HEK293 cells, Fluo-4 calcium fluorescence, agonist mode; active compounds read high | B-score at 10 µM | actives 0.44% (n = 310,000) | AID 588627;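 active means calcium response B-score plate-corrected fluorescence ratio at least 3 library SD, with starting fluorescence B-score inside 5 SD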
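System – MrgX1-expressing HEK293 cells · Incubation – cells plated overnight, dye loaded 0.5 h 37 °C, 0.5 h room temperature · Technique – kinetic Fluo-4 NW fluorescence of intracellular calcium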
RGS4 inh valid: validation of RGS4 inhibitors; AID 492999; actives 65% (n = 1,700); calcium response, % at 10 µM; shares compounds with RGS4 block; HEK293 M3R/RGS4, carbachol calcium Fluo-4 fluorescence; carbachol added at its EC20; 0 = buffer wells, 100 = carbachol control;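 active means duplicate-averaged calcium response above the buffer-only control mean plus 5 SD of those controls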;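 further: integrated fluorescence ratio F max minus min over baseline F0; higher response in RGS4-induced cells means RGS4 inhibition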
RGS4 uninduced: non-induced cell nonspecific activity of RGS4 inhibitors; shares compounds with RGS4 block; actives 20% (n = 1,900); HEK293 M3R non-induced, carbachol calcium Fluo-4; submaximal (EC20) carbachol stimulus; buffer wells 0%, carbachol control wells 100%; activity (percent), % at 10 µM; call rule not given here;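 further: RGS4 induction absent so cells express M3R without RGS4; higher means more calcium signal and flags a non-specific hit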
RGS4 inh ctr2: second RGS4 inhibitor counter-screen in uninduced cells lacking carbachol. shares compounds with RGS4 block. HEK293 M3R/RGS4 non-induced, Fluo-4 calcium, no carbachol; normalised: buffer wells 0%, carbachol wells 100%. AID 493001. actives 22% (n = 1,900). calcium response (agonist-mode artifact), % at 10 µM;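 active means duplicate-averaged calcium rise in uninduced cells above buffer wells' mean plus 5 SD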
* hit, by the source's call; i = inactive; . = not tested or not shown. An excerpt weighted towards active compounds, which were near 3.5% of everything screened.

SMILES	MrgX1 PAM	RGS4 block	RGS4 pot	MrgX1 antagonist	MrgX1 ag	RGS4 inh valid	RGS4 uninduced	RGS4 inh ctr2
CC(=C/C(=O)O)/C=C/c1ccco1	i	5.4*	i	i	i	7.0%*	i	i
O=C(Cc1cccc(C(F)(F)F)c1)NCc1cccnc1	i	i	i	i	i	.	.	.
Cc1cc(C)c2nc(NNC(=O)c3ccc(S(=O)(=O)N4CCc5ccccc5C4)cc3)sc2c1	i	6.5*	i	i	i	11%*	i	i
COc1ccccc1NC(=O)c1csc2c1CCCC2	i	i	i	i	i	.	.	.
Cc1c(OCC(=O)N[C@@H](CSCc2ccccc2)C(=O)O)ccc2c3c(c(=O)oc12)CCC3	.	4.9*	i	.	.	i	i	i
COC(=O)Cc1[nH]nc2c1C1(C(=O)N(Cc3ccccc3)c3ccccc31)C(C#N)=C(N)O2 (stereo not drawn)	i	i	i	i	i	.	i	i
CCCCn1c(N)c(N(CCOC)C(=O)c2ccc(N3CCCC3)c([N+](=O)[O-])c2)c(=O)[nH]c1=O	i	i	i	i	i	.	.	.
N#Cc1ccccc1NC(=O)CSc1nnc(-c2ccncc2)o1	i	i	i	i	i	.	.	.
O=C(NCCCN=C1NS(=O)(=O)c2ccccc21)c1ccc(Cl)cc1	i	i	i	i	i	.	.	.
Cc1ccc(S(=O)(=O)/N=C(\Sc2ccccc2)c2ccccc2)cc1	i	22*	i	i	i	22%*	i	26%*
CC(=N\Nc1ccccc1)/C(=N/O)C(=O)Nc1ccccc1	i	i	i	i	i	.	i	i
O=C(O)Cc1ccc2c(c1)N(S(=O)(=O)c1cccs1)CC(C(=O)O)O2 (stereo not drawn)	i	i	i	i	i	.	.	.
Cc1cc(F)ccc1NC(=O)C1CSC2(C)CCC(=O)N12 (stereo not drawn)	i	i	i	i	i	.	.	.
Cc1ccc(C)c(C2C(C#N)=C(N)Oc3cc(C)oc(=O)c32)c1 (stereo not drawn)	i	i	i	i	i	.	.	.
CCNS(=O)(=O)c1ccc(C(=O)OCc2cc(=O)oc3cc(OC)ccc23)cc1	i	i	i	i	i	.	.	.
Cc1ccc(-c2cc(-c3ccccc3)c(C#N)c(N)n2)o1	i	7.7*	i	i	i	5.5%*	i	i
Cc1ccc(N2C(=O)CC(N3CCc4ccccc43)C2=O)cc1Cl (stereo not drawn)	i	i	i	i	i	.	.	.
C=CCN1C(=O)c2ccc(C(=O)N3CCN(S(=O)(=O)c4ccccc4Br)CC3)cc2C1=O	i	i	i	i	i	.	.	.
CC(C)NC(=S)N/N=C/c1cc(Br)ccc1O	i	5.8*	i	i	i	12%*	i	i
Cc1ccc(S(=O)(=O)N(C)C)cc1NC(=O)CSc1nc2ccccc2c(=O)n1CC1CCCO1 (stereo not drawn)	i	i	i	i	i	.	.	.
Cc1ccc(-c2cc(-c3ccc(F)cc3)nc(N)c2C#N)o1	i	6*	i	i	i	i	i	i
CCN(CC)CCNc1ncnc2c1[nH]c1ccc(OC)cc12	i	i	i	i	i	.	.	.
Cn1cccc1C(=O)OCC(=O)N1c2ccccc2NC(=O)C1(C)C	i	5.2*	i	i	i	6.5%*	i	i
O=C(/C=C/c1cccc([N+](=O)[O-])c1)c1ccc([N+](=O)[O-])o1	i	13*	i	i	i	30%*	i	i
COc1cccc2c1OCC/C2=N\NC(=O)C(C)Oc1ccc([N+](=O)[O-])cc1 (stereo not drawn)	i	i	i	i	i	.	.	.
SMILES	MrgX1 PAM	RGS4 block	RGS4 pot	MrgX1 antagonist	MrgX1 ag	RGS4 inh valid	RGS4 uninduced	RGS4 inh ctr2
C=CCOc1nc2sc(C)c(C)c2c(=O)n1-c1ccccc1	i	6*	i	i	i	i	i	i
Cc1c(NC(=O)Cc2noc3ccccc23)cccc1[N+](=O)[O-]	i	i	i	i	i	.	.	.
Cc1ccc(C(C)C)cc1S(=O)(=O)NCc1ccccn1	i	i	i	i	i	.	.	.
CCCNC(=O)c1ccccc1NC(=O)Nc1ccccc1C	i	.	.	i	i	.	.	.
OCCc1ccc(O)c(-n2nc3ccccc3n2)c1	i	i	i	i	i	.	.	.
COc1ccc(C[C@H]2CN3C(=NC[C@@H]3Cc3ccccc3)N2CCNC(=O)c2ccc(C)c(Br)c2)cc1	i	i	i	i	i	.	.	.
CCOc1ccc(NC(=O)CCC(=O)N/N=C(\C)c2cccs2)cc1	i	i	i	i	i	.	.	.
COc1ccc(C(=O)c2sc3nc(C)cc(-c4cccs4)c3c2N)cc1	.	i	i	.	.	.	.	.
FC(F)(F)c1cccc(-c2nn[nH]n2)c1	i	4.8*	i	i	i	i	i	i
Cc1ccc(/C(O)=C2\C(=O)C(=O)N(C)C2c2cccc([N+](=O)[O-])c2)cc1 (stereo not drawn)	i	i	i	i	i	.	.	.
O=C(CCC(=O)N1CCOCC1)NCCc1ccc(Cl)cc1Cl	i	i	i	i	i	.	.	.
CCOC(=O)C1=C(C)n2c(s/c(=C/c3cccc([N+](=O)[O-])c3)c2=O)=NC1c1ccc(O)c(OC)c1 (stereo not drawn)	i	34*	i	i	i	66%*	34%*	20%*
CC(C)(C)c1nn(-c2ccccc2)c2nc(Cl)c(C=O)cc12	i	5*	i	i	i	13%*	30%*	i
COC(=O)C1=C(CS(=O)(=O)c2ccc(OC)c(OC)c2)NC(=O)NC1c1ccc(O)c(OC)c1 (stereo not drawn)	i	19*	i	i	i	6.0%*	i	i
